These results are taken from ChEMBL document CHEMBL2157918, “Design and synthesis of 1H-1,2,3-triazoles derived from econazole as antitubercular agents” (Bioorg Med Chem Lett, 2012).

Converted amounts (≈) assume the structure as drawn.

One assay relates to Vero. The experiment in a line: Cytotoxicity against african green monkey Vero cells after 3 days by MTT assay. In kind it is cell-based. Particulars: Chlorocebus sabaeus, 72 h. Put shortly: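 Early-log-phase Vero cell suspension was exposed to serially diluted compounds (initially in DMSO) in RPMI 1640 for 3 days and read by MTT assay. Effect was normalized to DMSO-only wells and IC50 was calculated.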
A general note: Tetrazolium dyes change colour on reduction, which living cells bring about.

The test system of another assay is Candida albicans. The experiment in a line: Antifungal activity against Candida albicans ATCC 90027 after 48 hrs by broth microdilution method. Particulars: ATCC 90027, 48 h. The assay is classed as functional. Put shortly: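 Broth microdilution with two-fold compound dilutions in tryptic soy broth. C. albicans grown in the same medium was exposed for 48 h. Growth was visualized with Alamar Blue. MIC was taken as the lowest concentration that inhibited the Alamar Blue color change.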
For orientation: Dilution methods test growth across graded concentrations, often in twofold steps.

Assay [1] relates to Mycobacterium tuberculosis. The experiment in a line: Antitubercular activity against Mycobacterium tuberculosis H37Rv expressing GFP after 7 days by reporter gene assay. Particulars: 168 h. In kind it is functional. The gist of the method: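 Compound dissolved in DMSO, two-fold dilutions in 7H9 broth; Mtb H37Rv-GFP grown in Middlebrook 7H9, inoculum 2 × 10⁵ CFU/mL, exposed 7 days. Fluorescence read; MIC = lowest concentration inhibiting fluorescence by 90% versus bacteria-only wells.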

Assay [2] is described as follows: Selectivity index, ratio of IC50 for african green monkey Vero cells to MIC90 for Mycobacterium tuberculosis H37Rv. The assay is classed as functional. Put shortly: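 Vero cells in early log phase, in RPMI 1640, exposed to serial compound dilutions for 3 days; viability by MTT assay; effect normalized to DMSO-only wells, IC50 by curve fitting. SI = Vero IC50 over Mtb H37Rv-GFP MIC (90% fluorescence inhibition, 7-day 7H9 exposure, 2 × 10⁵ CFU/mL inoculum).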

Assay [3] concerns Mycobacterium tuberculosis. The experiment in a line: Ratio of econazole MIC90 to compound MIC90 for Mycobacterium tuberculosis H37Rv. The assay is classed as functional.

With `OC(Cn1ccnn1)c1ccc(Cl)cc1Cl` (stereo not given), the IC50 (usually the concentration at which inhibition is half-maximal) with Vero was greater than 200 µg/mL. In addition, the MIC – broadly, the lowest concentration found to suppress growth – with Candida albicans is greater than 256 µg/mL. Also, in assay [1], the MIC90 (usually an inhibitory concentration at the 90% level, which refers to growth in some studies and to a panel of isolates in others) is 256 µg/mL (≈ 992 µM).

In turn, `CCCCc1cn(CC(OCc2ccc(Cl)cc2)c2ccc(Cl)cc2Cl)nn1` (stereo not given) displayed an IC50 with Vero of 10.6 µg/mL (≈ 24.2 µM). The same molecule showed an MIC against Candida albicans greater than 256 µg/mL. Also, the MIC90 in assay [1] amounted to 128 µg/mL (≈ 292 µM).

`Clc1ccc(COC(Cn2cc(-c3ccccn3)nn2)c2ccc(Cl)cc2Cl)cc1` (stereo not given) showed an IC50 in the assay on Vero greater than 50 µg/mL. In the assay with Candida albicans, this molecule yielded an MIC greater than 256 µg/mL. Further, the MIC90 in assay [1] stood at 256 µg/mL (≈ 557 µM).

In assay [1], `CO[C@H]1/C=C/O[C@@]2(C)Oc3c(C)c(O)c4c(O)c(c(/C=N/N5CCN(C)CC5)c(O)c4c3C2=O)NC(=O)/C(C)=C\C=C\[C@H](C)[C@H](O)[C@@H](C)[C@@H](O)[C@@H](C)[C@H](OC(C)=O)[C@@H]1C` [RIFAMPIN] came in with an MIC90 of 0.0625 µg/mL (≈ 0.0759 µM).

The molecule `OC(Cn1nnc2ccccc21)c1ccc(Cl)cc1Cl` (stereo not given) yielded an IC50 in the assay with Vero greater than 100 µg/mL. The molecule further had an MIC in the assay on Candida albicans greater than 256 µg/mL. Also, the MIC90 in assay [1] was greater than 256 µg/mL.

Regarding `OC(Cn1cc(C2CCCCC2)nn1)c1ccc(Cl)cc1Cl` (stereo not given), the “Selectivity Index” value in assay [2] was found to be 1. This molecule also showed an IC50 with Vero of 31.9 µg/mL (≈ 93.9 µM). The MIC against Candida albicans was greater than 256 µg/mL. Moreover, in assay [1], the MIC90 turned out to be 16 µg/mL (≈ 47 µM).

For `Nc1ccc(-c2cn(CC(O)c3ccc(Cl)cc3Cl)nn2)cc1` (stereo not given), the IC50 in the assay on Vero is 33.9 µg/mL (≈ 97.2 µM). The same molecule showed an MIC against Candida albicans greater than 256 µg/mL. This molecule registered an MIC90 in assay [1] of 32 µg/mL (≈ 91.6 µM).

Consider `OCCc1cn(CC(OCc2ccc(Cl)cc2)c2ccc(Cl)cc2Cl)nn1` (stereo not given), for which, in the assay on Vero, the IC50 amounted to 24.3 µg/mL (≈ 57 µM). Further, the MIC with Candida albicans is greater than 256 µg/mL. Besides, the MIC90 in assay [1] is greater than 256 µg/mL.

In the assay on Vero, `CCCCc1cn(CC(OCc2ccc(OC(F)(F)F)cc2)c2ccc(Cl)cc2Cl)nn1` (stereo not given) displayed an IC50 of 63.4 µg/mL (≈ 130 µM). For the same molecule, in the assay with Candida albicans, the MIC was greater than 256 µg/mL. Moreover, the MIC90 in assay [1] is greater than 256 µg/mL.

`Nc1cccc(-c2cn(CC(O)c3ccc(Cl)cc3Cl)nn2)c1` (stereo not given) yielded an IC50 with Vero of 26.8 µg/mL (≈ 76.7 µM). This molecule also returned an MIC with Candida albicans greater than 256 µg/mL. Besides, the MIC90 in assay [1] was determined as 32 µg/mL (≈ 91.6 µM).

Take `OCc1cn(CC(O)c2ccc(Cl)cc2Cl)nn1` (stereo not given): the IC50 in the assay on Vero was greater than 100 µg/mL. The MIC90 in assay [1] is greater than 256 µg/mL.

In the case of `CCCCc1cn(CC(OCc2ccc(F)cc2F)c2ccc(Cl)cc2Cl)nn1` (stereo not given), the IC50 in the assay on Vero turned out to be 21 µg/mL (≈ 47.7 µM). Further, the MIC in the assay with Candida albicans is greater than 256 µg/mL. Further, the MIC90 in assay [1] was greater than 256 µg/mL.

In the assay with Vero, `Nc1ccc(-c2cn(CC(OCc3ccc(Cl)cc3)c3ccc(Cl)cc3Cl)nn2)cc1` (stereo not given) returned an IC50 greater than 50 µg/mL. The MIC in the assay with Candida albicans was greater than 256 µg/mL. The MIC90 in assay [1] is 256 µg/mL (≈ 540 µM).

Regarding `OCc1cn(CC(OCc2ccc(Cl)cc2)c2ccc(Cl)cc2Cl)nn1` (stereo not given), in the assay with Vero, the midpoint of inhibition, the IC50, lay at 19.8 µg/mL (≈ 48 µM). For the same molecule, the MIC against Candida albicans is greater than 256 µg/mL. Further, the MIC90 in assay [1] is greater than 256 µg/mL.

Consider `CC(C)(C)c1cn(CC(OCc2ccc(Cl)cc2)c2ccc(Cl)cc2Cl)nn1` (stereo not given), for which the IC50 in the assay on Vero was greater than 25 µg/mL. The MIC in the assay with Candida albicans is greater than 256 µg/mL. The same molecule gave an MIC90 in assay [1] greater than 256 µg/mL.

As to `Clc1ccc(COC(Cn2ccnc2)c2ccc(Cl)cc2Cl)cc1` (stereo not given) [ECONAZOLE], the “Selectivity Index” value in assay [2] worked out at 1. In the assay with Candida albicans, this molecule returned an MIC of 16 µg/mL (≈ 41.9 µM). The MIC90 in assay [1] is 16 µg/mL (≈ 41.9 µM).

Take `Nc1cccc(-c2cn(CC(OCc3ccc(Cl)cc3)c3ccc(Cl)cc3Cl)nn2)c1` (stereo not given): the IC50 with Vero is greater than 50 µg/mL. In addition, the MIC against Candida albicans is greater than 256 µg/mL. The molecule also had an MIC90 in assay [1] greater than 256 µg/mL.

In turn, `Clc1ccc(COC(Cn2cc(C3CCCCC3)nn2)c2ccc(Cl)cc2Cl)cc1` (stereo not given) returned an IC50 with Vero greater than 12.5 µg/mL. The MIC in the assay with Candida albicans was greater than 256 µg/mL. This molecule came in with an MIC90 in assay [1] greater than 256 µg/mL.

The molecule `Clc1ccc(COC(Cn2nnc3ccccc32)c2ccc(Cl)cc2Cl)cc1` (stereo not given) displayed an IC50 in the assay with Vero greater than 12.5 µg/mL. Moreover, in the assay with Candida albicans, the MIC is greater than 256 µg/mL. In assay [1], this molecule gave an MIC90 of 128 µg/mL (≈ 296 µM).

Take `Clc1ccc(COC(Cn2ccnn2)c2ccc(Cl)cc2Cl)cc1` (stereo not given): the IC50 in the assay with Vero was greater than 12.5 µg/mL. The MIC with Candida albicans was greater than 256 µg/mL. Moreover, in assay [1], the MIC90 amounted to 64 µg/mL (≈ 167 µM).

`OCCc1cn(CC(OCc2ccc(F)cc2F)c2ccc(Cl)cc2Cl)nn1` (stereo not given) had an IC50 with Vero of 33.7 µg/mL (≈ 78.6 µM). The same molecule had an MIC against Candida albicans greater than 256 µg/mL. In addition, the MIC90 in assay [1] was determined as 128 µg/mL (≈ 299 µM).

`OC(Cn1cc(-c2ccccn2)nn1)c1ccc(Cl)cc1Cl` (stereo not given) returned an MIC90 in assay [1] of 32 µg/mL (≈ 95.5 µM).

Take `OCCc1cn(CC(O)c2ccc(Cl)cc2Cl)nn1` (stereo not given): the IC50 in the assay with Vero was found to be 274 µg/mL (≈ 907 µM). The MIC in the assay with Candida albicans was greater than 256 µg/mL. Besides, in assay [1], the MIC90 was found to be 256 µg/mL (≈ 847 µM).

`CC(C)(C)c1cn(CC(O)c2ccc(Cl)cc2Cl)nn1` (stereo not given) returned an IC50 with Vero of 33.9 µg/mL (≈ 108 µM). This molecule displayed an MIC with Candida albicans of 256 µg/mL (≈ 815 µM). In assay [1], this molecule yielded an MIC90 of 32 µg/mL (≈ 102 µM).

In the case of `CCCCc1cn(CC(O)c2ccc(Cl)cc2Cl)nn1` (stereo not given), the Ratio in assay [3] is reported as 2. Also, the “Selectivity Index” value in assay [2] came to 1. In the assay on Vero, this molecule had an IC50 of 23.3 µg/mL (≈ 74.1 µM). This molecule showed an MIC against Candida albicans greater than 256 µg/mL. Besides, the MIC90 in assay [1] was found to be 8 µg/mL (≈ 25.5 µM).

In the case of `OCCc1cn(CC(OCc2ccc(OC(F)(F)F)cc2)c2ccc(Cl)cc2Cl)nn1` (stereo not given), in the assay with Candida albicans, the MIC is greater than 64 µg/mL. The molecule also had an MIC90 in assay [1] greater than 64 µg/mL.
